Assay results: ChEMBL document CHEMBL4043277, “Enantioselective inhibitory abilities of enantiomers of notoamides against RANKL-induced formation of multinuclear osteoclasts” (Bioorg Med Chem Lett, 2017)
Calls of active or inactive are those of the source. The rule behind the calls is not given here.

Columns and labels:
RAW264 [1] = assay: Inhibition of RANKL-induced formation of multinuclear osteoclasts in mouse RAW264 cells at 10 ug/ml after 4 days by p-NPP substrate based absorbance method; assay type: functional, cell-based
Outline: (§1)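 RAW264 cells in MEMα/10% FBS were plated for one day, then treated with compound plus soluble RANKL (250 ng/mL) for four days. After a PBS wash, cells were lysed on ice for 10 min in TRAP buffer (tartrate/acetate, pH 5.7). Extract was incubated with 2.5 mM p-nitrophenyl phosphate at 37°C for 4 h and stopped with NaOH. A405 was read in quadruplicate.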

[2] = Inhibition of RANKL-induced formation of multinuclear osteoclasts in mouse RAW264 cells after 4 days by p-NPP substrate based absorbance method; assay type: functional, cell-based; conditions: RAW264.7, 96 h; outline: as §1
RAW264 [3] = assay: Inhibition of RANKL-induced formation of multinuclear osteoclasts in mouse RAW264 cells at 5 uM after 4 days by TRAP staining based assay; assay type: functional, cell-based
Outline: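 RAW264 cells were treated with compound plus soluble RANKL (250 ng/mL) for four days, then fixed in 4% paraformaldehyde for 10 min at room temperature. They were stained 1 h at room temperature with naphthol AS-MX phosphate/fast red violet LB in tartrate/acetate, pH 5.2. TRAP-positive cells with three or more nuclei were scored as multinuclear osteoclasts.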

[4] = Inhibition of RANKL-induced Nfatc1 mRNA expression in mouse RAW264 cells at 5 uM after 5 days by RT-PCR method relative to control; assay type: functional; conditions: RAW264.7, 120 h
Outline: (§2)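 RAW264 cells grown in MEMα with 10% heat-inactivated FBS and penicillin/streptomycin at 37°C, 5% CO2. Cells were co-treated with RANKL (50 ng/mL) and compound for five days. Total RNA was analysed by real-time RT-PCR with SYBR Green: 95 °C 10 min, then cycles of 95 °C 10 s, annealing 5 s, 72 °C 14 s. Expression was calculated from duplicate experiments.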

[5] = Inhibition of RANKL-induced Acp5 mRNA expression in mouse RAW264 cells at 5 uM after 5 days by RT-PCR method relative to control; assay type: functional; conditions: RAW264.7, 120 h; outline: as §2
[6] = Inhibition of RANKL-induced Ctsk mRNA expression in mouse RAW264 cells at 5 uM after 5 days by RT-PCR method relative to control; assay type: functional; conditions: RAW264.7, 120 h; outline: as §2
[7] = Inhibition of RANKL-induced Atp6v0d2 mRNA expression in mouse RAW264 cells at 5 uM after 5 days by RT-PCR method relative to control; assay type: functional; conditions: RAW264.7, 120 h; outline: as §2
[8] = Inhibition of RANKL-induced Dcstamp mRNA expression in mouse RAW264 cells at 5 uM after 5 days by RT-PCR method relative to control; assay type: functional; conditions: RAW264.7, 120 h; outline: as §2
[9] = Inhibition of RANKL-induced Ocstamp mRNA expression in mouse RAW264 cells at 5 uM after 5 days by RT-PCR method relative to control; assay type: functional; conditions: RAW264.7, 120 h; outline: as §2

| Structure (SMILES) | osteoclast formation inhibition (active/not active) (RAW264 [1]) | other results |
| --- | --- | --- |
| C=CC(C)(C)[C@]1(C[C@@H]2NC(=O)[C@@H]3CCCN3C2=O)C(=O)Nc2c1ccc1c2C=CC(C)(C)O1 | inactive |  |
| CC(C)=CCc1c(O)ccc2c3c([nH]c12)C(C)(C)[C@H]1CC24CCCN2C(=O)C1(C3)NC4=O (mixture of isomers) | Active |  |
| CC1(C)C=Cc2c(ccc3c2N(O)C(=O)[C@@]32C[C@@]34NC(=O)[C@]5(CCCN5C3=O)C[C@H]4C2(C)C)O1 | Active |  |
| C=CC(C)(C)[C@@]12Nc3c(ccc4c3C=CC(C)(C)O4)[C@]1(O)C[C@H]1C(=O)N3CCC[C@H]3C(=O)N12 | inactive |  |
| CC1(C)C=Cc2c(ccc3c2NC(=O)[C@@]32C[C@@]34NC(=O)[C@]5(CCCN5C3=O)C[C@H]4C2(C)C)O1 | Active |  |
| CC1(C)C=Cc2c(ccc3c2N(O)C(=O)[C@]32C[C@]34NC(=O)[C@@]5(CCCN5C3=O)C[C@@H]4C2(C)C)O1 | Active |  |
| CC(C)=CCc1c(O)ccc2c3c([nH]c12)C(C)(C)[C@@H]1C[C@@]24CCCN2C(=O)[C@]1(C3)NC4=O |  | IC50 [2]: 1.7 µM; inhibition (RAW264 [3]): inactive; inhibition at 5 µM [4]: 20 to 50%; inhibition at 5 µM [5]: 20 to 50%; inhibition at 5 µM [6]: 20 to 50%; inhibition at 5 µM [7]: 20 to 50%; inhibition at 5 µM [8]: 20 to 50%; inhibition at 5 µM [9]: 20 to 50% |
| CC1(C)C=Cc2c(ccc3c4c([nH]c23)C(C)(C)[C@@H]2C[C@]35CCCN3C(=O)[C@@]2(C4)NC5=O)O1 | Active |  |
| CC1(C)C=Cc2c(ccc3c2NC(=O)[C@]32C[C@]34NC(=O)[C@@]5(CCCN5C3=O)C[C@@H]4C2(C)C)O1 | Active |  |
| CC(C)=CCc1c(O)ccc2c3c([nH]c12)C(C)(C)[C@H]1C[C@]24CCCN2C(=O)[C@@]1(C3)NC4=O |  | IC50 [2]: 4.4 µM |
| CC1(C)C=Cc2c(ccc3c4c([nH]c23)C(C)(C)[C@H]2C[C@@]35CCCN3C(=O)[C@]2(C4)NC5=O)O1 | Active |  |
